Data set [1] can be described thus: Plasma clearance in rat. The data set is classed as ADME, organism-based. The procedure, abridged: (§1)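 Rats; plasma concentration–time data of test compound from two to three separate animals, analysed noncompartmentally for half-life and clearance.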
Data set [2] is described as follows: Half life period in rat. In kind it is ADME, organism-based. The note with it: in vivo. In outline: as §1
Data set [3] concerns the target T1, Integrin alpha-V/beta-3 (Homo sapiens, UniProt P05106+P06756). Briefly: Binding affinity for Vitronectin receptor (alpha V beta 3). In kind it is protein-complex assay. In outline:
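Competition binding to human αvβ3 with displacement of 3H-SK&F 107260; Ki from the mean of two to three separate experiments.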

The target in data set [4] is T1, Integrin alpha-V/beta-3. Briefly: HEK cell adhesion mediated by alpha v beta 3 integrin. The data set is classed as functional, cell-based, HEK293. The procedure, abridged: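 HEK 293 cells transfected with human αvβ3; inhibition of their adhesion to purified human vitronectin measured. IC50 as the mean of two experiments run in triplicate, with an internal standard.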

In data set [5] the target is Integrin alpha-IIb/beta-3 (Homo sapiens, UniProt P05106+P08514). Put plainly: Binding affinity for alpha IIb beta-3 integrin. The data set is classed as protein-complex assay. The procedure, abridged: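 Human αIIbβ3 competition binding, 3H-SK&F 107260 as the displaced radioligand; Ki averaged over two to three separate experiments.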
A short description of data set [6]: Oral bioavailability in rat. The data set is classed as ADME, organism-based. The note with it: in vivo. The procedure, abridged:
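Rat iv and po dosing; plasma concentration–time data from two to three animals; oral bioavailability calculated from dose-normalized iv and po AUC values.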

Usually clearance stands for the rate of elimination divided by the concentration. One may read the half-life as the time needed for the level to fall by half in the phase considered. Read a high half-life as slow decline. What is called pKi is −log10 of the Ki, conventionally taken in molar units. High values mean a low Ki, low ones a high Ki. Usually pIC50 stands for the negative decadic logarithm of the IC50, by convention in mol/L. A low value points to a high IC50. For orientation: bioavailability means the share of a dose that reaches the circulation, judged against a reference dose that is usually intravenous.

pIC50, pKi: −log10 of the molar value.

T1 sequence (P05106 27-788 limits assumed): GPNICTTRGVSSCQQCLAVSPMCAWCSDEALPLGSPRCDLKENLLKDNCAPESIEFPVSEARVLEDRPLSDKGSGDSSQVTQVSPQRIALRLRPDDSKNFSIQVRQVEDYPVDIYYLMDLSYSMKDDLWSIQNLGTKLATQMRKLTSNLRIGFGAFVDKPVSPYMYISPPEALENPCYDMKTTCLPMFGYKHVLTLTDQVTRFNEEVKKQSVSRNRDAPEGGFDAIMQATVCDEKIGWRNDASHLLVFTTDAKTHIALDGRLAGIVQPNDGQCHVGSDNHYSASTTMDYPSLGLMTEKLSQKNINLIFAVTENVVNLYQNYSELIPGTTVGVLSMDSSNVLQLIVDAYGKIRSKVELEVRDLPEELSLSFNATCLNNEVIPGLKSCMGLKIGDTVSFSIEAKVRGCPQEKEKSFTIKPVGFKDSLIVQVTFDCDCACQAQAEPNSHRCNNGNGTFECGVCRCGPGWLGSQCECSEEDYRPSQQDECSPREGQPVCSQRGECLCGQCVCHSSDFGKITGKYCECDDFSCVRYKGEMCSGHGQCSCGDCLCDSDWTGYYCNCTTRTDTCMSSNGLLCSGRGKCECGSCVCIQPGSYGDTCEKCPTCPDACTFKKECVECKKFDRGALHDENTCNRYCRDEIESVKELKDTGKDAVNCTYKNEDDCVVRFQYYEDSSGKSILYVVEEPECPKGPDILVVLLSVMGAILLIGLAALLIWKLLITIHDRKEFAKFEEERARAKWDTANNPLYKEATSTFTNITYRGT
T1 sequence (P06756 31-889 limits assumed): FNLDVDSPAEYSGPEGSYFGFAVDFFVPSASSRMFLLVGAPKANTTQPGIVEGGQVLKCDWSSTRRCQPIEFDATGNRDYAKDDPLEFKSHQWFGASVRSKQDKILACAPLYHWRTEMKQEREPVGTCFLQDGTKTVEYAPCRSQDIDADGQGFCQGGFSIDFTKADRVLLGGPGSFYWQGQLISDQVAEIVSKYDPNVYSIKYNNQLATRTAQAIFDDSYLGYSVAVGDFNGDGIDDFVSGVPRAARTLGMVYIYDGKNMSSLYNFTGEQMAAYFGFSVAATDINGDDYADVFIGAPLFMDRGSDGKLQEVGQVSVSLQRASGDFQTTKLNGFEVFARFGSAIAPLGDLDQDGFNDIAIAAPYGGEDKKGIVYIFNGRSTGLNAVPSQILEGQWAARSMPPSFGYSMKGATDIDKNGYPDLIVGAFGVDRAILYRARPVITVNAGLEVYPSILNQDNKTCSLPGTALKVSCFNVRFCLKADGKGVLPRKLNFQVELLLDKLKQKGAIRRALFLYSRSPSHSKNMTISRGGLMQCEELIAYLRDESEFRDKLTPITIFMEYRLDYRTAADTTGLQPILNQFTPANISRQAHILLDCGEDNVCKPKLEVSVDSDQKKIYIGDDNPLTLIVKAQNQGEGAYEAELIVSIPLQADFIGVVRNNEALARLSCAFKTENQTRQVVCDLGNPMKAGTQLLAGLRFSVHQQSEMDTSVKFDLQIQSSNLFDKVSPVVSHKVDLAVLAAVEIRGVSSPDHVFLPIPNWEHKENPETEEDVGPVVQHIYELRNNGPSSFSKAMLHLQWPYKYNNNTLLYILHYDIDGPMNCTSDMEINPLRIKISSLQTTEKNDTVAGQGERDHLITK
T1 sequence (P06756 891-1048 limits assumed): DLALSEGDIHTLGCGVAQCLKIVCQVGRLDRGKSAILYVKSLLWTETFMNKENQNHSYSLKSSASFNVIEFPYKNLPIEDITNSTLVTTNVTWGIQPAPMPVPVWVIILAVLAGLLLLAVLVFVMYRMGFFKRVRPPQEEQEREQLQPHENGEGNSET
Chain of Integrin alpha-IIb/beta-3 (P05106 27-788 limits assumed): as the sequence (P05106 27-788 limits assumed) above
Chain of Integrin alpha-IIb/beta-3 (P08514 32-887 limits assumed): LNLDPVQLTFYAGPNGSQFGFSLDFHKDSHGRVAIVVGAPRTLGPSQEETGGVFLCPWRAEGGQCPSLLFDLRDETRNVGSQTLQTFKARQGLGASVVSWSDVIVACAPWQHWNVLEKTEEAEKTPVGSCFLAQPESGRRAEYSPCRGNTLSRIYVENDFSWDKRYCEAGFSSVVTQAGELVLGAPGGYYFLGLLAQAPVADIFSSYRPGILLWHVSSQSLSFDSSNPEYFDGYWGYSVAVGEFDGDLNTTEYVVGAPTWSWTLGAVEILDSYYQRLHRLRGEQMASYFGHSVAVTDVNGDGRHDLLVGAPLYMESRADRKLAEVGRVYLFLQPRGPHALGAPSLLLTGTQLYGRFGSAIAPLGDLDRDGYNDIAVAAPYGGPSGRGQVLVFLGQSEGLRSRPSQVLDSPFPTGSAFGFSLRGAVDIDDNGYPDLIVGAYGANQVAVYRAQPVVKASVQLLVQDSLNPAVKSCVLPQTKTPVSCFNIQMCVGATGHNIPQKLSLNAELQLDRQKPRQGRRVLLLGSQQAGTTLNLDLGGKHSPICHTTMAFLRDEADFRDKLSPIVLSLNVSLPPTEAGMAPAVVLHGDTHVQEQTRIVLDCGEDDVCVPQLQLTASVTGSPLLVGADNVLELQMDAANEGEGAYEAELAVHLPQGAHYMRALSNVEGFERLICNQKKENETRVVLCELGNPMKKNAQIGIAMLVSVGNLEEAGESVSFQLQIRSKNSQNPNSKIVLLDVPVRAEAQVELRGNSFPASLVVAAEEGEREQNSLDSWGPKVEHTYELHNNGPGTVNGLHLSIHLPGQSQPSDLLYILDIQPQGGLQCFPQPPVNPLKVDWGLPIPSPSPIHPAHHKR
Chain of Integrin alpha-IIb/beta-3 (P08514 891-1039 limits assumed): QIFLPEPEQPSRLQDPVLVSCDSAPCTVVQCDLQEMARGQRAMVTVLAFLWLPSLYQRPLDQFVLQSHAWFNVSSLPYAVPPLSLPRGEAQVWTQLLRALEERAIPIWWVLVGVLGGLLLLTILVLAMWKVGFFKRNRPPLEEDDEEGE

For `O=C(O)C[C@@H]1Cc2ccc(OCCCNc3ccccn3)cc2Cc2ccccc21`, the clearance in data set [1] was determined as 4 mL/min/kg. For the same compound, in data set [2], the half-life is 192 min.
With `CN1Cc2cc(OCCCNc3ccccn3)ccc2CC(CC(=O)O)C1=O` (stereo unspecified), the pKi at Integrin alpha-V/beta-3 [3] is 8.72; in data set [5] it was 4.52. In data set [1], the clearance worked out at 50 mL/min/kg. The same compound gave a half-life in data set [2] of 16 min. At Integrin alpha-V/beta-3 [4], this compound gave a negative-log IC50 (pIC50) of 7.12. The compound further yielded a bioavailability in data set [6] of 9%.
With `O=C(O)CC1Cc2ccc(OCCCNc3ccccn3)cc2CN(CC(F)(F)F)C1=O` (stereo unspecified), the figures for the pKi (at Integrin alpha-V/beta-3 [3]; in data set [5]) were 8.89 and 5.05, respectively. The clearance in data set [1] is 63 mL/min/kg. For the same compound, the half-life in data set [2] is 25 min. On Integrin alpha-V/beta-3 [4], the pIC50 is 7.28. This compound returned a bioavailability in data set [6] of 19%.
Compound `O=C(O)C[C@H]1Cc2ccc(OCCCNc3ccccn3)cc2CN(CC(F)(F)F)C1=O` had a negative-log Ki (pKi) at Integrin alpha-V/beta-3 [3] of 7.70. Further, in data set [1], the clearance is 60 mL/min/kg. The half-life in data set [2] was 19 min. Further, the negative-log IC50 (pIC50) against Integrin alpha-V/beta-3 [4] was 6.41. In data set [6], this compound registered a bioavailability of 4%.
As for `CNc1cccc(CCOc2ccc3c(c2)CN(CC(F)(F)F)C(=O)[C@H](CC(=O)O)C3)n1`, the pKi was 8.92 on Integrin alpha-V/beta-3 [3] and 5.42 in data set [5]. For the same compound, the clearance in data set [1] worked out at 25 mL/min/kg. The compound further showed a half-life in data set [2] of 53 min. Also, at Integrin alpha-V/beta-3 [4], the pIC50 is 8.52. In data set [6], the bioavailability was 72%.
`O=C(O)C[C@@H]1Cc2ccc(OCCCNc3ccccn3)cc2CN(CC(F)(F)F)C1=O`: the negative-log Ki (pKi) was 9.05 on Integrin alpha-V/beta-3 [3] and 5.48 in data set [5]. The compound also returned a clearance in data set [1] of 16 mL/min/kg. In addition, the half-life in data set [2] stood at 360 min. This compound also showed a negative logarithm of the IC50 (pIC50) at Integrin alpha-V/beta-3 [4] of 7.92. The compound further registered a bioavailability in data set [6] of 34%.

Source of the values: ChEMBL document CHEMBL1133172, “Discovery of orally active nonpeptide vitronectin receptor antagonists based on a 2-benzazepine Gly-Asp mimetic” (J Med Chem, 2000).
